{"source": "paper PMC3338887", "about": "(Journal of Natural Products, 2012)", "key": {"C. albicans DAY185": {"tested_on": "C. albicans DAY185", "experiment": "C. albicans growth inhibition / cell viability", "type": "cell-based, Candida albicans", "conditions": "for MIC: Candida albicans, DAY185, 48 h, read-out: MIC of growth inhibition"}, "[1]": {"tested_on": "C. albicans DAY185 hyphae formation", "experiment": "Hyphae formation assay", "type": "cell-based, Candida albicans", "conditions": "for network of hyphal growth versus vehicle control: 50 μM, 6 h incubation, Figure 3; for germ tube and hyphae formation by 6 h: 6 h post inoculation; for germ tube and hyphae formation by 6 h / hyphae at 24 h: versus vehicle-treated cells; for hyphae at 24 h: 24 h post inoculation; for C. albicans hyphae formation / hyphal morphogenesis: phase contrast microscopy", "summary_of_the_method": "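DAY185 grown overnight in BHI at 37 °C, pelleted, washed and resuspended in PBS pH 7.4. Seeded at 1×10^6 cells/well for 1 h at 37 °C, then washed twice with PBS to remove non-adherent cells. RPMI 1640 with 2% glucose plus test compound (50 μM), farnesol (50 μM) or DMSO vehicle (1% by vol.) added. Incubated at 37 °C; phase-contrast microscopy (×200) at 2.5, 6 and 24 h.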"}, "[2]": {"tested_on": "C. albicans DAY185 biofilm formation", "experiment": "Biofilm time of addition assay", "type": "cell-based, Candida albicans", "conditions": "conclusion from the time-of-addition study"}, "[3]": {"experiment": "Stability in organic solvents", "type": "physicochemical", "conditions": "MeOH and varying H2O-MeOH mixtures, CHCl3, CH2Cl2, EtOAc"}, "MIA PaCa-2 cells": {"tested_on": "MIA PaCa-2 cells", "experiment": "Mammalian cell cytotoxicity assay", "type": "cell-based, human", "conditions": "MIA PaCa-2 cell line, 24 h, MTT"}, "[4]": {"conditions": "several organic solvents; cited from earlier work"}}, "note": "“Also recorded” adds a separate entry of the source.", "data": [{"smiles": "CC1(C)C=Cc2c(ccc3c4c([nH]c23)C(C)(C)[C@@H]2C[C@]35CCCN3C(=O)[C@@]2(C4)NC5=O)O1", "note": "[Compound 6, stephacidin A]", "values": [{"measurement": "MIC", "setting": "C. albicans DAY185", "result": "> 200", "unit": "µM"}]}, {"smiles": "CC1(C)C=Cc2c(ccc3c2NC(=O)[C@@]32[C@H](O)[C@@]34NC(=O)[C@]5(CCCN5C3=O)C[C@H]4C2(C)C)O1", "note": "[Compound 3, sclerotiamide]", "values": [{"measurement": "MIC", "setting": "C. albicans DAY185", "result": "> 200", "unit": "µM"}]}, {"smiles": "C/C=C/C=C/C=C/[C@H]1C[C@@H](O)C[C@@H](O)[C@@H]1C", "note": "[Compound 16, waikialide B]", "values": [{"measurement": "MIC", "setting": "C. albicans DAY185", "result": "> 200", "unit": "µM"}]}, {"smiles": "CC(C)=CCC/C(C)=C/CC/C(C)=C/CO", "note": "[farnesol, reference compound]", "values": [{"measurement": "MIC", "setting": "C. albicans DAY185", "result": "> 200", "unit": "µM"}, {"measurement": "effect on C. albicans cell survival", "setting": "C. albicans DAY185; positive control", "result": "did not impede cell survival"}, {"measurement": "network of hyphal growth versus vehicle control", "setting": "[1]", "result": "significantly reduced or absent from nearly all cells"}]}, {"smiles": "CC1(C)C=Cc2c(ccc3c2[N+]([O-])=C2C(C)(C)[C@@H]4C[C@]56CCCN5C(=O)[C@]4(NC6=O)[C@H]4N5C(=O)[C@@]67CCCN6C(=O)[C@@]56[C@H](c5c([nH]c8c9c(ccc58)OC(C)(C)C=C9)C(C)(C)[C@@H]6C7)[C@]234)O1", "note": "[Compound 1, waikialoid A]", "values": [{"measurement": "MIC", "setting": "C. albicans DAY185", "result": "> 200", "unit": "µM"}, {"measurement": "network of hyphal growth versus vehicle control", "setting": "[1]", "result": "significantly reduced or absent from nearly all cells"}, {"measurement": "germ tube and hyphae formation by 6 h", "setting": "[1]", "result": "did not form germ tubes or hyphae by 6 h"}, {"measurement": "hyphae at 24 h", "setting": "[1]", "result": "severely truncated hyphae"}, {"measurement": "C. albicans hyphae formation / hyphal morphogenesis", "setting": "[1]", "result": "inhibited C. albicans hyphal morphogenesis; also recorded: inhibited C. albicans hyphae formation in a dose dependent manner"}, {"measurement": "effect on preformed biofilms", "setting": "[2]", "result": "ineffective at disrupting preformed biofilms; also recorded: likely not effective at inhibiting or disrupting preformed biofilms"}, {"measurement": "stability in solvents", "setting": "[3]", "result": "very stable for days"}, {"measurement": "not toxic to mammalian (human) cells at concentrations up to", "setting": "MIA PaCa-2 cells", "result": "> 200", "unit": "µM"}]}, {"smiles": "CC1(C)C=Cc2c(ccc3c2[N+]([O-])=C2C3=C[C@@]34NC(=O)[C@]5(CCCN5C3=O)C[C@H]4C2(C)C)O1", "note": "[Compound 7, CJ-17665]", "values": [{"measurement": "MIC", "setting": "C. albicans DAY185", "result": "> 200", "unit": "µM"}]}, {"smiles": "CC1(C)C=Cc2c(ccc3c4c([nH]c23)C(C)(C)[C@@H]2C[C@]35CCCN3C(=O)[C@]2(NC5=O)[C@H]4O)O1", "note": "[Compound 5, notoamide R]", "values": [{"measurement": "MIC", "setting": "C. albicans DAY185", "result": "> 200", "unit": "µM"}]}, {"smiles": "CC1(C)C=Cc2c(ccc3c2[N+]([O-])=C2C(C)(C)[C@@H]4CC56CCCN5C(=O)[C@]4(NC6=O)[C@H]4N5C(=O)[C@@]67CCCN6C(=O)[C@@]56[C@H](c5c(n(O)c8c9c(ccc58)OC(C)(C)C=C9)C(C)(C)[C@@H]6C7)[C@]234)O1", "note": "[Compound 17, stephacidin B]", "values": [{"measurement": "stability in organic solvents", "setting": "[4]", "result": "degrade in several organic solvents"}]}, {"smiles": "C/C=C/C=C/C=C/[C@H]1C[C@@H](O)CC(=O)[C@@H]1C", "note": "[Compound 15, waikialide A]", "values": [{"measurement": "MIC", "setting": "C. albicans DAY185", "result": "> 200", "unit": "µM"}, {"measurement": "network of hyphal growth versus vehicle control", "setting": "[1]", "result": "significantly reduced or absent from nearly all cells"}, {"measurement": "germ tube and hyphae formation by 6 h", "setting": "[1]", "result": "did not form germ tubes or hyphae by 6 h"}, {"measurement": "hyphae at 24 h", "setting": "[1]", "result": "severely truncated hyphae"}, {"measurement": "C. albicans hyphae formation / hyphal morphogenesis", "setting": "[1]", "result": "inhibited C. albicans hyphae formation in a dose dependent manner"}]}, {"smiles": "CC1(C)C=Cc2c(ccc3c2[N+]([O-])=C2C(C)(C)[C@@H]4C[C@]56CCCN5C(=O)[C@]4(NC6=O)[C@H]4N5C(=O)[C@@]67CCCN6C(=O)[C@@]56[C@@H]([C@]234)[C@]2(O)C(=[N+]([O-])c3c2ccc2c3C=CC(C)(C)O2)C(C)(C)[C@@H]6C7)O1", "note": "[Compound 14, waikialoid B]", "values": [{"measurement": "MIC", "setting": "C. albicans DAY185", "result": "> 200", "unit": "µM"}]}, {"smiles": "CC1(C)C=Cc2c(ccc3c2NC(=O)[C@@]32C[C@@]34NC(=O)[C@]5(CCCN5C3=O)C[C@H]4C2(C)C)O1", "note": "[Compound 2, notoamide B]", "values": [{"measurement": "MIC", "setting": "C. albicans DAY185", "result": "> 200", "unit": "µM"}]}]}
